Assay results published in ChEMBL document CHEMBL1138188, “Synthesis and anti-HIV activity of D- and L-thietanose nucleosides” (J Med Chem, 2006).

Tests used:
[1] = system: CCRF-CEM; experiment: Cytotoxicity against human CEM cells; format: functional, cell-based
How it was run: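 Log-phase CEM T-lymphoblastoid cells seeded at 2.5 × 10³ cells/well with 10-fold serial compound dilutions, held 4 days at 37 °C, 5% CO₂. MTT dye added overnight, then stop-solubilization 5 h; absorbance at 570 nm.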

[2] = system: PBMC; experiment: Cytotoxicity against human PBMC; format: functional, cell-based
How it was run: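 Uninfected PHA-stimulated human PBM cells, log phase, 5 × 10⁴ cells/well, exposed to 10-fold serial compound dilutions for 5 days at 37 °C, 5% CO₂. MTT overnight, formazan dissolved 5 h, read at 570 nm.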

[3] = system: Vero; experiment: Cytotoxicity against Vero cells; format: functional, cell-based; settings: Chlorocebus sabaeus
How it was run: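 Log-phase Vero cells seeded at 5 × 10³ cells/well with 10-fold serial compound dilutions, incubated 3 days at 37 °C, 5% CO₂. MTT dye added overnight, formazan solubilized 5 h, absorbance read at 570 nm.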

[4] = system: Human immunodeficiency virus 1; experiment: Antiviral activity against HIV1 in human PBMC; format: functional, organism-based
How it was run: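 PHA-stimulated (2-3 days) human PBM cells from seronegative donors, infected in bulk 1 h with HIV-1 LAI (100 TCID50/1 × 10⁷ cells, flask; or 200 TCID50/6 × 10⁵ cells/well, 24-well), then added to 10-fold serial compound dilutions in RPMI-1640/16% FBS/IL-2/DEAE-dextran. 5 days, 37 °C, 5% CO₂. Supernatant RT activity by poly(rA)·oligo(dT), ³H-TTP incorporation, 2 h 37 °C; EC50/EC90 by median effect method.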

| SMILES | IC50 [1] [µM] | IC50 [2] [µM] | IC50 [3] [µM] | EC50 [4] [µM] | EC90 [4] [µM] |
| --- | --- | --- | --- | --- | --- |
| OC[C@H]1[C@H](CO)S[C@@H]1n1cnc2c(O)ncnc21 | > 100 | > 100 | > 100 | > 100 | > 100 |
| Nc1nc(O)c2ncn([C@@H]3S[C@H](CO)[C@H]3CO)c2n1 | > 100 | > 100 | > 100 | > 100 | > 100 |
| O=c1ccn([C@@H]2S[C@H](CO)[C@H]2CO)c(=O)[nH]1 | 4.9 | 8.5 | > 100 | 6.9 | 23.1 |
| Cc1cn([C@@H]2S[C@H](CO)[C@H]2CO)c(=O)[nH]c1=O | > 100 | > 100 | > 100 | > 100 | > 100 |
| Cc1cn([C@H]2S[C@@H](CO)[C@@H]2CO)c(=O)[nH]c1=O | > 100 | > 100 | > 100 | > 100 | > 100 |
| Nc1ccn([C@H]2S[C@@H](CO)[C@@H]2CO)c(=O)n1 | 45.6 | 13.1 | > 100 | 14.1 | 47.6 |
| OC[C@H]1[C@H](n2cnc3c(O)ncnc32)S[C@@H]1CO | > 100 | > 100 | > 100 | > 100 | > 100 |
| Nc1nc(O)c2ncn([C@H]3S[C@@H](CO)[C@@H]3CO)c2n1 | > 100 | > 100 | > 100 | > 100 | > 100 |
| Nc1nc(=O)n([C@@H]2S[C@H](CO)[C@H]2CO)cc1Br | 1.8 | > 100 | > 100 | 11.5 | 41.9 |
| Nc1nc(=O)n([C@@H]2S[C@H](CO)[C@H]2CO)cc1F | 19 | < 1 | > 100 | 5.8 | 13.9 |
| Nc1ncnc2c1ncn2[C@H]1S[C@@H](CO)[C@@H]1CO | > 100 | > 100 | > 100 | > 100 | > 100 |
| O=c1ccn([C@H]2S[C@@H](CO)[C@@H]2CO)c(=O)[nH]1 | > 100 | > 100 | > 100 | > 100 | > 100 |
| Nc1ccn([C@@H]2S[C@H](CO)[C@H]2CO)c(=O)n1 | 4.3 | ≤ 1 | 54.8 | 1.3 | 5.3 |
| Nc1ncnc2c1ncn2[C@@H]1S[C@H](CO)[C@H]1CO | > 100 | > 100 | > 100 | > 100 | > 100 |
| Nc1nc(=O)n([C@@H]2S[C@H](CO)[C@H]2CO)cc1Cl | > 100 | > 100 | > 100 | > 100 | > 100 |
| Cc1cn([C@H]2C[C@H](N=[N+]=[N-])[C@@H](CO)O2)c(=O)[nH]c1=O [ZIDOVUDINE] | – | > 100 | – | – | 0.01 |
